TRPC6 inh: inhibitors of mouse TRPC6 channel; HEK293-TRPC6, membrane potential dye, ACh-evoked depolarization; active compounds read low; hit rate 1.1% among 310,000; B-score at 10 µM; Q61143;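 active = B-score under library mean minus 3 SD, initial fluorescence not abnormally high, positive integrated signal ratio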;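 note: B-score derived from integrated fluorescence ratio over the kinetic read; more negative B-score means stronger inhibition of depolarization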
TRPC4 PAM: allosteric potentiators of mouse TRPC4 channel | Q9QUQ5 | HEK293 TRPC4beta/mu-opioid, DAMGO EC20, Fluo-4 Ca2+ flux; active compounds read high | B-score at 10 µM | hit rate 0.42% among 310,000 | AID 2227;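 active = B-score of calcium response area above 5 SD of library B-scores, with initial fluorescence ratio within 5 SD of library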;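 note: B-score of integrated fluorescence ratio over time as area under calcium response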
TRPC4 inh: TRPC4 (mouse) channel inhibition; AID 2247; HEK293 TRPC4beta/mu-opioid, DAMGO-evoked Fluo4 calcium flux; active compounds read low; hit rate 0.39% among 300,000; Q9QUQ5; B-score at 10 µM;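 active = B-score over 3 SD under the library average, no early fluorescence shift, positive overall ratio signal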
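material = TRPC4beta/mu-opioid receptor HEK293 cell line | probe or stimulus = sequential submaximal and maximal DAMGO stimulation | compound dosing = one concentration per compound | measured by = Fluo4 Ca2+ flux fluorescence | evaluation = integrated fluorescence ratio relative to baseline, converted to per-well B score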
TRPC4 act: TRPC4 (mouse) channel activation; hit rate 0.49% among 310,000; HEK293 TRPC4beta/mu-opioid, Fluo4 calcium fluorescence; active compounds read high; B-score at 10 µM; Q9QUQ5; AID 2237;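 active = B-score above 5 SD of library B-scores, and initial fluorescence ratio not above library mean plus 5 SD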;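 note: positive B-score marks a calcium rise read as TRPC4 activation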
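System – HEK293 cells stably co-expressing mouse TRPC4beta and mu-opioid receptor · Signal – Fluo4 calcium-sensitive dye fluorescence, kinetic, 1 Hz baseline · Benchmarks – buffer (low) and maximal DAMGO (high) · Read-out – B score of integrated fluorescence ratio per well · Incubation – dye loading 45 min room temperature, 110 s kinetic read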
TRPC6 activator: activators of mouse TRPC6 channel; HEK293-TRPC6 membrane potential dye fluorescence; active compounds read high; B-score at 10 µM; hit rate 0.13% among 310,000; Q61143;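 active = B-score of the integrated fluorescence ratio above library mean plus 3 SD, and starting fluorescence ratio within library mean plus 5 SD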;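 note: higher score means more depolarization so channel activation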
TRPC4 sel inh 2: second selectivity test of TRPC6 inhibitors: effect on mouse TRPC4 | inhibition, % at 10 µM | hit rate 42% among 920 | shares compounds with TRPC6 inh | HEK293 TRPC4/MOR, membrane potential dye fluorescence; channel activated by saturating DAMGO dose;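 active = compounds whose fluorescence signal differed from control wells by over 3 SD, either direction, in both duplicate plates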
TRPC4 spec: mouse TRPC4 off-target activity of TRPC6 inhibitors | shares compounds with TRPC6 inh | HEK293 TRPC4/mu-opioid, membrane potential fluorescence | activity change, negative = inhibition, % at 10 µM | hit rate 61% among 920;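 active = rise or fall in signal beyond 3 SD of buffer-only wells in both replicate plates, either sign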;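 note: integrated kinetic ratio of fluorescence range over baseline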
HEK293 MPD ctr 2-1: parental HEK293 nonspecific activity of TRPC6 inhibitors, second screen | parental HEK293 membrane potential dye fluorescence; maximal acetylcholine challenge after compound addition | hit rate 31% among 920 | signal change vs control, % at 10 µM | shares compounds with TRPC6 inh;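 active = membrane potential signal moving either way by over 3 SD of the maximum-effect control, in both duplicate plates, meaning non-specific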
HEK293 MPD ctr-1: counter-screen for TRPC6 inhibitors: effect in parental HEK293 cells; shares compounds with TRPC6 inh; parental HEK293 membrane potential dye fluorescence; membrane potential signal change, % at 10 µM; hit rate 60% among 920; AID 2780;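 active = membrane potential signal shifting up or down by more than 3 SD of buffer-only wells, on both duplicate plates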
HEK293 MPD ctr-2: checks TRPC6 modulator effects in parental HEK293 cells | shares compounds with TRPC6 inh | membrane potential dye fluorescence | AID 488924 | membrane potential signal change, % at 10 µM | hit rate 51% among 2,400;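 active = membrane potential signal moves up or down beyond 5 SD from buffer-only wells, on both duplicate plates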
HEK293 MPD ctr 2-2: second counter-screen for TRPC6 modulators: effect in parental HEK293 cells; hit rate 14% among 2,400; inhibition, % at 10 µM; membrane potential dye fluorescence; after compound, maximal acetylcholine stimulation; shares compounds with TRPC6 inh;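 active = membrane potential signal drops by more than 5 SD from the mean control signal, in both duplicate plates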;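 note: plate controls were acetylcholine ECmax control wells for no effect and buffer only wells for full effect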
TRPC4 ctr mod: tests whether TRPC6 modulators also affect mouse TRPC4; shares compounds with TRPC6 inh; HEK293 TRPC4/mu-opioid, membrane potential fluorescence; percent change from control (negative = decrease, positive = increase), % at 10 µM; hit rate 69% among 2,400;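 active = membrane potential signal moved up or down beyond 5 SD of buffer control wells, in both duplicate plates, actives on both sides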;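 note: plate controls were assay buffer wells for no effect and DAMGO maximal-effect wells for full effect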
TRPC4/MOR inh 2: second selectivity test of TRPC6 modulators against mouse TRPC4; shares compounds with TRPC6 inh; HEK293 TRPC4/mu-opioid, membrane potential dye fluorescence; stimulated with maximal-effect DAMGO; inhibition, % at 10 µM; hit rate 55% among 2,400; AID 488928;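 active = drop in membrane potential signal beyond 5 SD of the control wells in both duplicate plates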;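 note: TRPC4 counter screen for TRPC6 hits run under conditions tuned for TRPC6 not TRPC4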
TRPC6 inh conf: mouse TRPC6 inhibitor confirmation; shares compounds with TRPC6 inh; inhibition, % at 10 µM; HEK293-TRPC6, membrane potential dye, ACh-evoked depolarization; hit rate 43% among 3,300;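 active = fluorescence ratio falls more than 5 SD below the full-stimulation control mean, in both duplicate runs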;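 note: integrated fluorescence ratio of peak minus minimum over baseline after agonist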
TRPC6 act conf: confirmation of mouse TRPC6 activators | shares compounds with TRPC6 inh | HEK293-TRPC6 membrane potential dye fluorescence, FDSS | activation, % at 10 µM | hit rate 11% among 2,800 | AID 488961;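 active = ratio signal rise beyond 5 SD above unstimulated control wells' mean, seen in both duplicate runs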;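 note: plate controls were buffer EC0 wells for no effect and acetylcholine ECmax response for full effect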
* marks the source's active call; other numbers are inactive results; i = inactive; . = not tested or not shown. Rows were chosen to be rich in hits. Some 2.3% of all compounds tested hit in one or more screens of this group.

SMILES	TRPC6 inh	TRPC4 PAM	TRPC4 inh	TRPC4 act	TRPC6 activator	HEK293 MPD ctr-2	HEK293 MPD ctr 2-2	TRPC4 ctr mod	TRPC4/MOR inh 2	TRPC6 inh conf	TRPC6 act conf	others
O=[N+]([O-])c1ccc(Oc2ccc(F)cc2)c2ccncc12	-5.1*	i	i	i	i	i	i	i	i	i	i
CN(C)CCCN(C(=O)COc1ccccc1)c1nc2c(F)cccc2s1	-5*	i	i	i	i	i	i	-16%*	84%*	38%*	i
COc1ccc(-n2c(SCCNCCO)nc3sc4c(c3c2=O)CCCC4)cc1	-5.2*	i	i	i	i	-142%*	i	-34%*	74%*	52%*	i
CCOc1ccc(-n2nc3c(Cl)nnc(C)c3c2C)cc1	-6.7*	i	i	i	i	i	i	i	i	i	i
Cc1ccc(C2=NS(=O)(=O)N(C)C(C(=O)N3CCOCC3)=C2)cc1	i	i	i	i	i	.	.	.	.	.	.
COc1ccc(OC)c(N/C(N)=N/c2nc(C)cc(C)n2)c1	i	i	i	i	i	.	.	.	.	.	.
Cn1c2c(c(=O)n(C)c1=O)C(C(F)(F)F)(C(F)(F)F)N=C(c1ccc(Cl)cc1)N2	-7.9*	i	i	i	i	.	.	.	.	101%*	i	TRPC4 sel inh 2=76%*;TRPC4 spec=20%*;HEK293 MPD ctr 2-1=i;HEK293 MPD ctr-1=11%*
CCCN(CCC)CCCNC(=O)c1cn(CC)c2ccc(S(=O)(=O)N3CCOCC3)cc2c1=O	i	i	i	45*	i	.	.	.	.	.	.
COc1ccc(-c2nc(NCCCN(C)C)c3ccccc3n2)cc1	-6.7*	i	i	i	i	.	.	.	.	85%*	i	TRPC4 sel inh 2=55%*;TRPC4 spec=-32%*;HEK293 MPD ctr 2-1=i;HEK293 MPD ctr-1=-387%*
CCCn1c(C)cc(=O)c2cc(NC(=O)c3cnccn3)ccc21	-12*	i	i	i	i	-300%*	86%*	-60%*	60%*	66%*	i
COc1cc2c(cc1OC)C(c1ccc(-c3ccc(Cl)c(Cl)c3)o1)=NCC2	i	i	i	i	i	.	.	.	.	.	.
CCN1C(=O)C(CC(=O)Nc2ccc(F)cc2)N(CCCN2CCN(c3ccc(F)cc3)CC2)C1=S (stereo not given)	-6.5*	i	i	i	i	i	i	i	47%*	44%*	i

Assay outcomes from PubChem.
